Results on 20 molecules are retold here after ChEMBL document CHEMBL4351018, “Novel phenanthridin-6(5H)-one derivatives as potent and selective BET bromodomain inhibitors: Rational design, synthesis and biological evaluation” (Eur J Med Chem, 2019).

The first experiment has as its target Bromodomain-containing protein 4 (Homo sapiens, UniProt O60885). As to the kind of experiment: Inhibition of recombinant human His-tagged BRD4 bromodomain 1/2 (2 to 1362 residues) expressed in […] insect cells using biotinylated H4(1 to 21)K5/8/12/16Ac peptide as substrate preincubated for 30 mins followed by substrate addition and measured after 30 mins by Alpha screen assay.
Settings: not given
Turning to `O=c1[nH]c2ccc(NS(=O)(=O)c3ccc4c(c3)CCO4)cc2c2ccccc12`, the IC50 came out at 13.1 µM.

On to `O=c1[nH]c2ccc(NS(=O)(=O)c3ccccc3)cc2c2ccccc12`, for which the 50% inhibitory concentration (IC50) amounted to 1.64 µM.

As to `CCCCS(=O)(=O)Nc1ccc2[nH]c(=O)c3ccccc3c2c1`, the IC50 was 5.54 µM.

In the case of `O=C(Nc1ccccc1)Nc1ccc2[nH]c(=O)c3ccccc3c2c1`, the 50% inhibitory concentration (IC50) came out at 9.93 µM.

Regarding `COc1ccccc1S(=O)(=O)Nc1ccc2[nH]c(=O)c3ccccc3c2c1`, the IC50 turned out to be 0.48 µM.

As to `CC(C)(C)c1ccc(S(=O)(=O)Nc2ccc3[nH]c(=O)c4ccccc4c3c2)cc1`, the IC50 came to 1.13 µM.

Turning to `O=c1[nH]c2ccc(NS(=O)(=O)c3ccc(Cl)cc3)cc2c2ccccc12`, the IC50 turned out to be 0.85 µM.

For `O=c1[nH]c2ccc(NS(=O)(=O)c3cccs3)cc2c2ccccc12`, the IC50 came to 6.74 µM.

For `O=c1[nH]c2ccc(NS(=O)(=O)C3CCCC3)cc2c2ccccc12`, the IC50 was found to be 6.17 µM.

For `O=C(Nc1ccc2[nH]c(=O)c3ccccc3c2c1)Oc1ccccc1`, the concentration for half-maximal inhibition (IC50) was determined as 6.02 µM.

Take `O=c1[nH]c2ccc(NS(=O)(=O)C3CCCCC3)cc2c2ccccc12`: the 50% inhibitory concentration (IC50) was 5.92 µM.

Consider `O=c1[nH]c2ccc(NS(=O)(=O)c3ccc4ccccc4c3)cc2c2ccccc12`, for which the IC50 is 7.23 µM.

With `COc1ccc(S(=O)(=O)Nc2ccc3[nH]c(=O)c4ccccc4c3c2)cc1`, the 50% inhibitory concentration (IC50) worked out at 1.32 µM.

`O=c1[nH]c2ccc(NS(=O)(=O)Cc3ccccc3)cc2c2ccccc12`: the IC50 was 5.17 µM.

Consider `O=C(Nc1ccc2[nH]c(=O)c3ccccc3c2c1)c1ccccc1`, for which the IC50 was 18.6 µM.

As for `COc1cc(Cl)ccc1S(=O)(=O)Nc1ccc2oc(=O)ccc2c1`, the IC50 was 0.93 µM.

Regarding `CCCS(=O)(=O)Nc1ccc2[nH]c(=O)c3ccccc3c2c1`, the half-maximal inhibitory concentration (IC50) was found to be 6.71 µM.

As for `O=c1[nH]c2ccc(NS(=O)(=O)c3ccccc3Cl)cc2c2ccccc12`, the IC50 turned out to be 1.25 µM.

Take `O=c1[nH]c2ccc(NS(=O)(=O)c3cccc(Cl)c3)cc2c2ccccc12`: the IC50 amounted to 0.79 µM.

Turning to `N#Cc1cccc(S(=O)(=O)Nc2ccc3[nH]c(=O)c4ccccc4c3c2)c1`, the IC50 worked out at 1.79 µM.

Another experiment concerns A549. As to the kind of experiment: Antiproliferative activity against human A549 cells incubated for 48 hrs by MTT assay. The format is functional, cell-based. The settings on record: A549, 48 h. The essentials:
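Cells kept in DMEM or RPMI 1640 with 10% FBS at 37 °C, 5% CO2. MTT added for 4 h at 37 °C, formazan dissolved in DMSO, OD read at 570 nm. Survival % taken relative to blank and control wells. Triplicate runs; IC50 from curve fit.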
`COc1cc(Cl)ccc1S(=O)(=O)Nc1ccc2oc(=O)ccc2c1` showed an IC50 of 4.63 µM.
